The text below walks through data of ChEMBL document CHEMBL1126585, “Effect of N-methyl substitution of the peptide bonds in luteinizing hormone-releasing hormone agonists” (J Med Chem, 1993).

One may read the clearance as a measure of how efficiently the substance is removed, as volume per time. Lower therefore signals inefficient removal. In general, half-life refers to the time needed for the level to fall by half in the phase considered.

The structures appear in SMILES notation. Square brackets hold non-standard residues; d marks the D form. Peptide text beside a SMILES is read from it. 1Nal = N[C@@H](Cc1cccc2ccccc12)C(=O)O; NMeF = CN[C@@H](Cc1ccccc1)C(=O)O; pGlu = O=C1CC[C@@H](C(=O)O)N1; NMeS = CN[C@@H](CO)C(=O)O

For series [1], the species on record is Rattus norvegicus. Briefly: In vitro for LH release inhibition from cultured rat pituitary cells, activity is expressed as pA2 value. It counts as functional, cell-based. Conditions: Pituitary gland cell, read-out: pA2 (converted). An outline of the steps:
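Cultured rat pituitary cells releasing LH in response to agonist; pA2 = negative log of antagonist concentration requiring 2-fold more agonist for LH release.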

The nature of series [2]: Clearance in rat after iv dose (100 ug/kg). It counts as ADME, organism-based. Conditions: in vivo, 0.1 mg/kg. A digest of the protocol:
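Castrate male rats given 100 μg/kg iv bolus; blood sampled over 6 h with EDTA anticoagulant. Plasma levels by RIA with antibody recognizing C-terminal Leu-Arg-Pro-NHEt or Leu-Arg-Pro-GlyNH₂ (rabbit antisera C-402 with [125I-Tyr⁵]leuprolide tracer, or 5328W with [125I-Tyr⁵,DLys⁶]LHRH). AUC by trapezoidal rule; whole-body clearance = dose/AUC, mL/min per kg.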

Series [3] concerns chymotrypsin. Description: Chymotrypsin degradation half-life was determined. It counts as ADME.
For series [4], the species on record is Rattus norvegicus. Description: Intestinal stability against rat jejunum sac, activity is expressed as T1/2. It counts as functional. An outline of the steps: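 Rat jejunal sac in vitro; T1/2 taken as time, in min, for lumenal compound concentration to fall by 50%.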
For series [5], the species on record is Rattus norvegicus. Briefly: Tested in vitro for LH release from cultured rat pituitary cells, activity is expressed as pD2 value. It counts as functional, Pituitary gland cell. A digest of the protocol: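 Cultured rat pituitary cells; LH release measured across agonist concentrations; pD2 = negative log of agonist concentration giving 50% of maximal LH release.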

Take `CCNC(=O)[C@@H]1CCCN1C(=O)[C@H](CCCN=C(N)N)NC(=O)[C@H](CC(C)C)NC(=O)[C@@H](Cc1c[nH]c2ccccc12)NC(=O)[C@H](Cc1ccc(O)cc1)NC(=O)[C@H](CO)NC(=O)[C@H](Cc1c[nH]c2ccccc12)NC(=O)[C@H](Cc1cnc[nH]1)N(C)C(=O)[C@@H]1CCC(=O)N1`: the Kb in series [1] is 5.5 nM. The molecule also returned a clearance in series [2] of 16.4 mL/min/kg.
On to `CC(C)C[C@H](NC(=O)[C@@H](Cc1ccc2ccccc2c1)NC(=O)[C@H](Cc1ccc(O)cc1)N(C)C(=O)[C@H](CO)NC(=O)[C@H](Cc1c[nH]c2ccccc12)NC(=O)[C@H](Cc1c[nH]cn1)NC(=O)[C@@H]1CCC(=O)N1)C(=O)N[C@@H](CCCN=C(N)N)C(=O)N1CCC[C@H]1C(=O)NCC(N)=O`, for which the half-life in series [3] was over 60 min. Also, the clearance in series [2] stood at 3.4 mL/min/kg. Besides, the T1/2 in series [4] turned out to be 33 min. The molecule also gave a pD2 in series [5] of 10.95.
Consider `CCNC(=O)[C@@H]1CCCN1C(=O)[C@H](CCCN=C(N)N)NC(=O)[C@H](CC(C)C)NC(=O)[C@@H](CC(C)C)NC(=O)[C@H](Cc1ccc(O)cc1)NC(=O)[C@H](CO)NC(=O)[C@H](Cc1cccc2ccccc12)N(C)C(=O)[C@H](Cc1c[nH]cn1)NC(=O)[C@@H]1CCC(=O)N1`, for which, in series [1], the Kb was 257 nM. In series [3], this molecule yielded a half-life of over 60 min. The clearance in series [2] came out at 14.4 mL/min/kg. In series [4], this molecule gave a T1/2 of 44 min.
`CCNC(=O)[C@@H]1CCCN1C(=O)[C@H](CCCNC(=N)N)NC(=O)[C@H](CC(C)C)NC(=O)[C@@H](CC(C)C)NC(=O)[C@H](Cc1ccc(O)cc1)NC(=O)[C@H](CO)NC(=O)[C@H](Cc1c[nH]c2ccccc12)NC(=O)[C@H](Cc1c[nH]cn1)NC(=O)[C@@H]1CCC(=O)N1` [LEUPROLIDE] registered a half-life in series [3] of 1 min. Besides, the clearance in series [2] was 9 mL/min/kg. In addition, in series [4], the T1/2 turned out to be 4 min.
Take `CCNC(=O)[C@@H]1CCCN1C(=O)[C@H](CCCN=C(N)N)NC(=O)C(CC(C)C)NC(=O)C(CC(C)C)NC(=O)[C@H](Cc1ccc(O)cc1)NC(=O)[C@H](CO)NC(=O)[C@H](Cc1c[nH]c2ccccc12)NC(=O)[C@H](Cc1ccccc1)N(C)C(=O)[C@@H]1CCC(=O)N1` (stereo in doubt): the Kb in series [1] was 29.5 nM. The same molecule had a half-life in series [3] of 6 min. In series [2], this molecule displayed a clearance of 31 mL/min/kg. The T1/2 in series [4] is 18 min.
For `CC(C)C[C@H](NC(=O)[C@@H](Cc1ccc2ccccc2c1)NC(=O)[C@H](Cc1ccc(O)cc1)NC(=O)[C@H](CO)NC(=O)[C@H](Cc1c[nH]c2ccccc12)NC(=O)[C@H](Cc1c[nH]cn1)NC(=O)[C@@H]1CCC(=O)N1)C(=O)N(C)[C@@H](CCCN=C(N)N)C(=O)N1CCC[C@H]1C(=O)NCC(N)=O`, the Kb in series [1] is 11.2 nM. In series [2], this molecule returned a clearance of 3.87 mL/min/kg.
For the molecule `CC(C)C[C@H](NC(=O)[C@@H](Cc1ccc2ccccc2c1)NC(=O)[C@H](Cc1ccc(O)cc1)NC(=O)[C@H](CO)N(C)C(=O)[C@H](Cc1c[nH]c2ccccc12)NC(=O)[C@H](Cc1c[nH]cn1)NC(=O)[C@@H]1CCC(=O)N1)C(=O)N[C@@H](CCCN=C(N)N)C(=O)N1CCC[C@H]1C(=O)NCC(N)=O`, the half-life in series [3] was over 60 min. In addition, the clearance in series [2] is 27.6 mL/min/kg. The T1/2 in series [4] worked out at 47 min. This molecule showed a pD2 in series [5] of 11.3.
`CCNC(=O)[C@@H]1CCCN1C(=O)[C@H](CCCN=C(N)N)NC(=O)[C@H](CC(C)C)NC(=O)[C@@H](Cc1c[nH]c2ccccc12)NC(=O)[C@H](Cc1ccc(O)cc1)NC(=O)[C@H](CO)NC(=O)[C@H](Cc1c[nH]c2ccccc12)NC(=O)[C@H](Cc1ccccc1)N(C)C(=O)[C@@H]1CCC(=O)N1` ([pGlu][NMeF]WSY[dW]LRP-NHEt) returned a half-life in series [3] of 3.7 min. In series [2], the clearance was determined as 44.5 mL/min/kg. Also, the T1/2 in series [4] stood at 44.4 min.
In turn, `CC(C)C[C@H](NC(=O)[C@@H](Cc1ccc2ccccc2c1)NC(=O)[C@H](Cc1ccc(O)cc1)NC(=O)[C@H](CO)NC(=O)[C@H](Cc1c[nH]c2ccccc12)NC(=O)[C@H](Cc1cnc[nH]1)NC(=O)[C@@H]1CCC(=O)N1)C(=O)N[C@@H](CCCNC(=N)N)C(=O)N1CCC[C@H]1C(=O)NCC(N)=O` [NAFARELIN] returned a half-life in series [3] of 0.5 min. This molecule showed a clearance in series [2] of 5.5 mL/min/kg. For the same molecule, the pD2 in series [5] turned out to be 11.05.
In series [3], `CCNC(=O)[C@@H]1CCCN1C(=O)[C@H](CCCN=C(N)N)NC(=O)[C@H](CC(C)C)NC(=O)[C@@H](CC(C)C)NC(=O)[C@H](Cc1ccc(O)cc1)NC(=O)[C@H](CO)N(C)C(=O)[C@H](Cc1c[nH]c2ccccc12)NC(=O)[C@H](Cc1c[nH]cn1)NC(=O)[C@@H]1CCC(=O)N1` ([pGlu]HW[NMeS]Y[dL]LRP-NHEt) showed a half-life of over 60 min. Further, the clearance in series [2] is 16.9 mL/min/kg. In addition, in series [4], the T1/2 is over 90 min.
With `CC(C)C[C@H](NC(=O)[C@@H](CC(C)C)NC(=O)[C@H](Cc1ccc(O)cc1)NC(=O)[C@H](CO)NC(=O)[C@H](Cc1c[nH]c2ccccc12)NC(=O)[C@H](Cc1c[nH]cn1)NC(=O)[C@@H]1CCC(=O)N1)C(=O)N[C@@H](CCCN=C(N)N)C(=O)N1CCC[C@H]1C(=O)N(C)CC(N)=O`, in series [3], the half-life came out at 1 min. Also, the clearance in series [2] amounted to 9.77 mL/min/kg. In addition, in series [4], the T1/2 is 8.4 min. The molecule further yielded a pD2 in series [5] of 8.73.
Consider `CC(C)C[C@H](NC(=O)[C@@H](Cc1ccc2ccccc2c1)NC(=O)[C@H](Cc1ccc(O)cc1)NC(=O)[C@H](CO)NC(=O)[C@H](Cc1c[nH]c2ccccc12)NC(=O)[C@H](Cc1ccccc1)N(C)C(=O)[C@@H]1CCC(=O)N1)C(=O)N[C@@H](CCCN=C(N)N)C(=O)N1CCC[C@H]1C(=O)NCC(N)=O`, for which the Kb in series [1] is 1.58 nM.
`CCNC(=O)[C@@H]1CCCN1C(=O)[C@H](CCCN=C(N)N)NC(=O)[C@H](CC(C)C)NC(=O)[C@@H](CC(C)C)NC(=O)[C@H](Cc1ccc(O)cc1)NC(=O)[C@H](CO)NC(=O)[C@H](Cc1cccc2ccccc12)NC(=O)[C@H](Cc1c[nH]cn1)NC(=O)[C@@H]1CCC(=O)N1` ([pGlu]H[1Nal]SY[dL]LRP-NHEt): the half-life in series [3] was over 15 min. Also, in series [2], the clearance was 28.4 mL/min/kg. In series [4], this molecule gave a T1/2 of 25 min.
In turn, `CCNC(=O)[C@@H]1CCCN1C(=O)[C@H](CCCN=C(N)N)NC(=O)[C@H](CC(C)C)N(C)C(=O)[C@@H](CC(C)C)NC(=O)[C@H](Cc1ccc(O)cc1)NC(=O)[C@H](CO)NC(=O)[C@H](Cc1c[nH]c2ccccc12)NC(=O)[C@H](Cc1c[nH]cn1)NC(=O)[C@@H]1CCC(=O)N1` returned a half-life in series [3] of 1 min. In addition, in series [2], the clearance turned out to be 8.3 mL/min/kg. The T1/2 in series [4] was determined as 4.1 min. This molecule also returned a pD2 in series [5] of 10.45.
Regarding `CCNC(=O)[C@@H]1CCCN1C(=O)[C@H](CCCN=C(N)N)N(C)C(=O)[C@H](CC(C)C)NC(=O)[C@@H](CC(C)C)NC(=O)[C@H](Cc1ccc(O)cc1)NC(=O)[C@H](CO)NC(=O)[C@H](Cc1c[nH]c2ccccc12)NC(=O)[C@H](Cc1c[nH]cn1)NC(=O)[C@@H]1CCC(=O)N1`, the half-life in series [3] came out at 1 min. Further, the T1/2 in series [4] is 6.6 min. For the same molecule, the pD2 in series [5] amounted to 7.
